Source: ChEMBL document CHEMBL4689842, “EUbOPEN Chemogenomics Library wave 1” (2021)

Test system: U2OS
Assay: Multiplex assay against U2OS
Format: toxicity, cell-based
Conditions: human
How it was run: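 Cells stained live at seeding with Hoechst33342, BioTracker Green Microtubule Cytoskeleton Dye, MitoTracker Red and Annexin V Alexa Fluor 680 were imaged on a CQ1 microscope at 37°C and 5% CO2 after compound addition. Their classification by CellPathfinder machine-learning gating ran from Hoechst high-intensity objects versus normal cells, to healthy, pyknosed or fragmented nuclei among normal cells, to mitotic or apoptotic among pyknosed cells. Tubulin, mitochondrial-mass and membrane-permeability phenotypes are per cents of healthy-nucleus cells.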

[1] = 12 h, 1 µM, compound concentration 1 uM, replicate 1
[2] = 12 h, 1 µM, compound concentration 1 uM, replicate 2
[3] = 12 h, 10 µM, compound concentration 10 uM, replicate 1
[4] = 12 h, 10 µM, compound concentration 10 uM, replicate 2
[5] = 24 h, 1 µM, compound concentration 1 uM, replicate 1
[6] = 24 h, 1 µM, compound concentration 1 uM, replicate 2
[7] = 24 h, 10 µM, compound concentration 10 uM, replicate 1
[8] = 24 h, 10 µM, compound concentration 10 uM, replicate 2
[9] = 48 h, 1 µM, compound concentration 1 uM, replicate 1
[10] = 48 h, 1 µM, compound concentration 1 uM, replicate 2
[11] = 48 h, 10 µM, compound concentration 10 uM, replicate 1
[12] = 48 h, 10 µM, compound concentration 10 uM, replicate 2

With `Cc1cc(C)cc(-c2cnc3cc(Cl)c(-c4cccc(O)c4)cc3c2OCCCN)c1` the “Population Apoptotic (%)” value [1] was 36%, the “Population Fragmented Nuclei (%)” value [1] was 11% and the “Population Healthy Nuclei (%)” value [1] was 75%. For the same molecule, the “Population Hoechst High Intensity Objects (%)” value [1] was 6%, the “Population Membrane Permeable-Phenotype (%)” value [1] was 5% and the “Population Mitochondria Different-Phenotype (%)” value [1] was 76%. The “Population Mitotic Cells (%)” value [1] was 64%, the “Population Normal (%)” value [1] was 93% and the “Population Pyknosed Nuclei (%)” value [1] was 12%. The “Population Tubulin-Different-Phenotype (%)” value [1] was 88%, the “Total Cell Count” value [1] was 132 and the “Population Apoptotic (%)” value [2] was 44%. The “Population Healthy Nuclei (%)” value [2] was 72%, the “Population Hoechst High Intensity Objects (%)” value [2] was 10% and the “Population Membrane Permeable-Phenotype (%)” value [2] was 2%. The “Population Mitochondria Different-Phenotype (%)” value [2] was 82%, the “Population Mitotic Cells (%)” value [2] was 55% and the “Population Normal (%)” value [2] was 90%. For the same molecule, the “Population Pyknosed Nuclei (%)” value [2] was 16%, the “Population Tubulin-Different-Phenotype (%)” value [2] was 56% and the “Total Cell Count” value [2] was 68. For the same molecule, the “Population Apoptotic (%)” value [3] was 90%, the “Population Fragmented Nuclei (%)” value [3] was 33% and the “Population Healthy Nuclei (%)” value [3] was 1%. For the same molecule, the “Population Hoechst High Intensity Objects (%)” value [3] was 14%, the “Population Membrane Permeable-Phenotype (%)” value [3] was 50% and the “Population Mitochondria Different-Phenotype (%)” value [3] was 50%. The “Population Mitotic Cells (%)” value [3] was 9%, the “Population Normal (%)” value [3] was 85% and the “Population Pyknosed Nuclei (%)” value [3] was 64%. For the same molecule, the “Population Tubulin-Different-Phenotype (%)” value [3] was 50%, the “Total Cell Count” value [3] was 207 and the “Population Apoptotic (%)” value [4] was 70%. For the same molecule, the “Population Fragmented Nuclei (%)” value [4] was 16%, the “Population Healthy Nuclei (%)” value [4] was 32% and the “Population Hoechst High Intensity Objects (%)” value [4] was 8%. The “Population Membrane Permeable-Phenotype (%)” value [4] was 90%, the “Population Mitochondria Different-Phenotype (%)” value [4] was 95% and the “Population Mitotic Cells (%)” value [4] was 29%. For the same molecule, the “Population Normal (%)” value [4] was 91%, the “Population Pyknosed Nuclei (%)” value [4] was 50% and the “Population Tubulin-Different-Phenotype (%)” value [4] was 100%. For the same molecule, the “Total Cell Count” value [4] was 60, the “Population Apoptotic (%)” value [5] was 35% and the “Population Fragmented Nuclei (%)” value [5] was 7%. For the same molecule, the “Population Healthy Nuclei (%)” value [5] was 77%, the “Population Hoechst High Intensity Objects (%)” value [5] was 5% and the “Population Membrane Permeable-Phenotype (%)” value [5] was 6%. The “Population Mitochondria Different-Phenotype (%)” value [5] was 75%, the “Population Mitotic Cells (%)” value [5] was 64% and the “Population Normal (%)” value [5] was 94%. The “Population Pyknosed Nuclei (%)” value [5] was 14%, the “Population Tubulin-Different-Phenotype (%)” value [5] was 68% and the “Total Cell Count” value [5] was 131. For the same molecule, the “Population Apoptotic (%)” value [6] was 62%, the “Population Fragmented Nuclei (%)” value [6] was 11% and the “Population Healthy Nuclei (%)” value [6] was 75%. The “Population Hoechst High Intensity Objects (%)” value [6] was 3%, the “Population Membrane Permeable-Phenotype (%)” value [6] was 2% and the “Population Mitochondria Different-Phenotype (%)” value [6] was 78%. The “Population Mitotic Cells (%)” value [6] was 37%, the “Population Normal (%)” value [6] was 96% and the “Population Pyknosed Nuclei (%)” value [6] was 13%. For the same molecule, the “Population Tubulin-Different-Phenotype (%)” value [6] was 28%, the “Total Cell Count” value [6] was 66 and the “Population Apoptotic (%)” value [7] was 86%. For the same molecule, the “Population Fragmented Nuclei (%)” value [7] was 33%, the “Population Healthy Nuclei (%)” value [7] was 2% and the “Population Hoechst High Intensity Objects (%)” value [7] was 15%. The “Population Membrane Permeable-Phenotype (%)” value [7] was 66%, the “Population Mitochondria Different-Phenotype (%)” value [7] was 66% and the “Population Mitotic Cells (%)” value [7] was 13%. The “Population Normal (%)” value [7] was 84%, the “Population Pyknosed Nuclei (%)” value [7] was 63% and the “Population Tubulin-Different-Phenotype (%)” value [7] was 66%. The “Total Cell Count” value [7] was 200, the “Population Apoptotic (%)” value [8] was 93% and the “Population Fragmented Nuclei (%)” value [8] was 24%. The “Population Healthy Nuclei (%)” value [8] was 3%, the “Population Hoechst High Intensity Objects (%)” value [8] was 7% and the “Population Membrane Permeable-Phenotype (%)” value [8] was 50%. For the same molecule, the “Population Mitochondria Different-Phenotype (%)” value [8] was 50%, the “Population Mitotic Cells (%)” value [8] was 6% and the “Population Normal (%)” value [8] was 92%. The “Population Pyknosed Nuclei (%)” value [8] was 72%, the “Population Tubulin-Different-Phenotype (%)” value [8] was 50% and the “Total Cell Count” value [8] was 63. The “Population Apoptotic (%)” value [9] was 48%, the “Population Fragmented Nuclei (%)” value [9] was 8% and the “Population Healthy Nuclei (%)” value [9] was 75%. The “Population Hoechst High Intensity Objects (%)” value [9] was 1%, the “Population Membrane Permeable-Phenotype (%)” value [9] was 3% and the “Population Mitochondria Different-Phenotype (%)” value [9] was 47%. The “Population Mitotic Cells (%)” value [9] was 51%, the “Population Normal (%)” value [9] was 98% and the “Population Pyknosed Nuclei (%)” value [9] was 15%. The “Population Tubulin-Different-Phenotype (%)” value [9] was 32%, the “Total Cell Count” value [9] was 127 and the “Population Apoptotic (%)” value [10] was 54%. For the same molecule, the “Population Fragmented Nuclei (%)” value [10] was 11%, the “Population Healthy Nuclei (%)” value [10] was 73% and the “Population Hoechst High Intensity Objects (%)” value [10] was 5%. The “Population Membrane Permeable-Phenotype (%)” value [10] was 5%, the “Population Mitochondria Different-Phenotype (%)” value [10] was 41% and the “Population Mitotic Cells (%)” value [10] was 45%. For the same molecule, the “Population Normal (%)” value [10] was 95%, the “Population Pyknosed Nuclei (%)” value [10] was 14% and the “Population Tubulin-Different-Phenotype (%)” value [10] was 16%. For the same molecule, the “Total Cell Count” value [10] was 73, the “Population Apoptotic (%)” value [11] was 83% and the “Population Fragmented Nuclei (%)” value [11] was 30%. For the same molecule, the “Population Healthy Nuclei (%)” value [11] was 3%, the “Population Hoechst High Intensity Objects (%)” value [11] was 20% and the “Population Membrane Permeable-Phenotype (%)” value [11] was 75%. The “Population Mitochondria Different-Phenotype (%)” value [11] was 75%, the “Population Mitotic Cells (%)” value [11] was 16% and the “Population Normal (%)” value [11] was 79%. The “Population Pyknosed Nuclei (%)” value [11] was 65%, the “Population Tubulin-Different-Phenotype (%)” value [11] was 75% and the “Total Cell Count” value [11] was 270. For the same molecule, the “Population Apoptotic (%)” value [12] was 96%, the “Population Fragmented Nuclei (%)” value [12] was 33% and the “Population Healthy Nuclei (%)” value [12] was 12%. For the same molecule, the “Population Hoechst High Intensity Objects (%)” value [12] was 17%, the “Population Membrane Permeable-Phenotype (%)” value [12] was 100% and the “Population Mitochondria Different-Phenotype (%)” value [12] was 100%. For the same molecule, the “Population Mitotic Cells (%)” value [12] was 3%, the “Population Normal (%)” value [12] was 82% and the “Population Pyknosed Nuclei (%)” value [12] was 54%. For the same molecule, the “Population Tubulin-Different-Phenotype (%)” value [12] was 100% and the “Total Cell Count” value [12] was 80.
